Laboratory results published in ChEMBL document CHEMBL2390833, “Elucidation of the pharmacophore of echinocystic acid, a new lead for blocking HCV entry” (Eur J Med Chem, 2013).

Assays:
Hepatitis C virus [1] = test: Antiviral activity against Hepatitis C virus assessed as blockage of HCV pseudo paricle entry to human Hep3B cells at 1 uM after 72 hrs; format: functional, Hepacivirus hominis, Hep 3B2
[2] = test system: Vesicular stomatitis virus; test: Antiviral activity against Vesicular stomatitis virus assessed as blockage of VSV pseudo paricle entry to human Hep3B cells at 1 uM after 72 hrs; format: functional, Hep 3B2
[3] = test system: Vesicular stomatitis virus; test: Antiviral activity against Vesicular stomatitis virus assessed as blockage of VSV pseudo paricle entry to human Hep3B cells at 5 uM after 72 hrs; format: functional, Hep 3B2
Hepatitis C virus [4] = test: Antiviral activity against Hepatitis C virus assessed as blockage of HCV pseudo paricle entry to human Hep3B cells at 5 uM after 72 hrs; format: functional, Hepacivirus hominis, Hep 3B2
[5] = Hemolytic activity in rabbit RBC assessed as hemolysis after 60 mins by microtitre plate reader analysis; format: ADME, cell-based, Oryctolagus cuniculus; conditions: erythrocyte, 1 h
Procedure, shortened: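 Rabbit erythrocytes at 2% (5 × 10⁸ RBC/mL) in PBS, pH 7.4, exposed to serially diluted compounds for 60 min at 37 °C. Hemolysis was read as absorbance at 541 nm, and percentage hemolysis was calculated by the routine method.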

SMILES	Activity (Hepatitis C virus [1])	Activity [2]	Activity [3]	Activity (Hepatitis C virus [4])	Activity [5]
CC1(C)C[C@H]2C3=CC[C@@H]4[C@@]5(C)CC[C@H](O)C(C)(C)[C@@H]5CC[C@@]4(C)[C@]3(C)C[C@@H](O)[C@@]2(C(=O)O)C[C@@H]1O	-5.7%	20.7%	33.2%	18.4%	–
CC1(C)[C@@H](O)CC[C@]2(C)[C@H]3CC=C4[C@@H]5C[C@](C)(CO)CC[C@]5(C(=O)O)[C@H](O)C[C@@]4(C)[C@]3(C)CC[C@@H]12	16.5%	-2.5%	3.6%	36.5%	Non-toxic
CC1(C)CC[C@]2(C(=O)O)[C@H](O)C[C@]3(C)C(=CC[C@@H]4[C@@]5(C)CC[C@H](O)C(C)(C)[C@@H]5C[C@H](O)[C@]43C)[C@@H]2C1	30.4%	1.6%	5.6%	53.5%	Non-toxic
CC1(C)CC[C@]2(C(=O)O)[C@H](O)C[C@]3(C)C(=CC[C@@H]4[C@@]5(C)[C@H](O)C[C@H](O)C(C)(C)[C@@H]5CC[C@]43C)[C@@H]2C1	14.3%	7.9%	11.8%	35.2%	Non-toxic
CC1(C)CC2=C3C=C[C@@H]4[C@@]5(C)CC[C@H](O)C(C)(C)[C@@H]5CC[C@@]4(C)[C@]3(C)C[C@@H](O)[C@@]23C[C@@H]1OC3=O	11.6%	-16.2%	-10.3%	31.7%	Non-toxic
CC1(C)C[C@H]2C3=CC[C@@H]4[C@@]5(C)CC[C@H](O)C(C)(C)[C@@H]5[C@H](O)C[C@@]4(C)[C@]3(C)C[C@@H](O)[C@@]23C[C@@H]1OC3=O	-1%	-8.3%	-24%	4.7%	Non-toxic
CC1(C)C[C@H]2C3=CC[C@@H]4[C@@]5(C)[C@H](O)C[C@H](O)C(C)(C)[C@@H]5CC[C@@]4(C)[C@]3(C)C[C@@H](O)[C@@]23C[C@@H]1OC3=O	28.9%	1.8%	19.2%	72.6%	Non-toxic
CC1(C)CC[C@@]2(C(=O)O)C(=C3C=C[C@@H]4[C@@]5(C)CC[C@H](O)C(C)(C)[C@@H]5C[C@H](O)[C@@]4(C)[C@]3(C)C[C@H]2O)C1	22.2%	-13.7%	-4.4%	31.9%	–
CC1(C)CC[C@]2(C(=O)O)[C@H](O)C[C@]3(C)C(=CC[C@@H]4[C@@]5(C)CCC(=O)C(C)(C)[C@@H]5CC[C@]43C)[C@@H]2C1	7.5%	-2.5%	13.6%	41.6%	Non-toxic
CC1(C)CC[C@@]2(C(=O)O)C(=C3C=C[C@@H]4[C@@]5(C)[C@H](O)C[C@H](O)C(C)(C)[C@@H]5CC[C@@]4(C)[C@]3(C)C[C@H]2O)C1	2.3%	-15.8%	5.9%	26.3%	–
CC1(C)C(=O)CC[C@]2(C)[C@H]3CC=C4[C@@H]5C[C@](C)(CO)CC[C@]5(C(=O)O)[C@H](O)C[C@@]4(C)[C@]3(C)CC[C@@H]12	3.1%	-20%	10.7%	-3.3%	–
CC1(C)C[C@H]2C3=CC[C@@H]4[C@@]5(C)CC[C@H](O)C(C)(C)[C@@H]5CC[C@@]4(C)[C@]3(C)C[C@@H](O)[C@@]23C[C@@H]1OC3=O	13.9%	-17.3%	-12.1%	31.9%	Non-toxic
CC1(C)CC[C@]2(C(=O)O)[C@H](O)C[C@]3(C)C(=CC[C@@H]4[C@@]5(C)CC[C@H](O)C(C)(C)[C@@H]5CC[C@]43C)[C@H]2C1 [ECHINOCYSTIC ACID]	21.3%	-0.1%	-0.1%	75.5%	–
